Source: ChEMBL document CHEMBL3297658, “Potent fluorinated agelastatin analogues for chronic lymphocytic leukemia: design, synthesis, and pharmacokinetic studies” (J Med Chem, 2014)
Converted amounts (≈) assume the structure as drawn.

How the values were obtained:
HeLa = assay: Antitumor activity against human HeLa cells assessed as cell viability by MTT assay; format: functional, cell-based
Summary of the method: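 Adherent HeLa cells exposed to compound, then medium replaced with 0.5 mg/mL MTT in phenol-red-free RPMI and incubated overnight at 37 °C. Lysed with 15% SDS/0.015 M HCl and OD read at 570 nm once formazan dissolved. EC50 and SE derived from dose–response curves.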

[1] = Antitumor activity against CLL2 cells isolated from CLL patient assessed as cell viability after 48 hrs by FACS analysis; format: functional, cell-based, Homo sapiens
Summary of the method: (§1)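 Primary CLL patient cells or JVM-2 line cultured 48 h (37 °C, 5% CO2) in RPMI + 10% FBS with graded compound. Stained 30 min at 37 °C with 40 nM DiOC6 and 10 μg/mL PI, then flow cytometry (525 nm DiOC6, 600 nm PI). Viability = % DiOC6+/PI− relative to untreated or vehicle control. EC50 and SE fitted from dose–response curves.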

[2] = Antitumor activity against human JVM2 cells assessed as cell viability after 48 hrs by FACS analysis; format: functional, cell-based; conditions: JVM-2, 48 h; summary of the method: as §1
[3] = Antitumor activity against CLL1 cells isolated from CLL patient assessed as cell viability after 48 hrs by FACS analysis; format: functional, cell-based; conditions: Homo sapiens; summary of the method: as §1
[4] = Drug recovery in BALB/c mouse serum at 50 uM after 24 hrs by LC-MS method; format: ADME, cell-free; conditions: read-out: Drug recovery
Summary of the method: (§2)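 Compound added to pooled female BALB/c mouse plasma or serum, or to human AB serum, at 50 μM final (1% DMSO) and incubated at 37 °C with gentle agitation. Aliquots taken at 0, 0.5, 1, 2, 8, 18 and 24 h, proteins precipitated with CH3CN, spun at 3000g for 10 min, supernatant analysed by LCMS. Run in triplicate.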

[5] = Antitumor activity against CLL4 cells isolated from CLL patient assessed as cell viability after 48 hrs by FACS analysis; format: functional, cell-based; conditions: Homo sapiens; summary of the method: as §1
Liver [6] = assay: Metabolic stability in mouse liver microsomes at 100 uM measured after 1 hr by LC/MS analysis in presence of 1 mM NADPH; format: ADME
Summary of the method: (§3)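 Microsomes (final protein 5 mg/mL, mouse or human) in 0.1 M sodium phosphate pH 7.4 with compound at 100 μM final (DMSO <1%). Preincubated 5 min at 37 °C, started with NADPH (1 mM final), run 60 min at 37 °C with agitation. Stopped with MeOH and centrifuged; supernatant analysed by LCMS. Controls: zero time, no NADPH, heat-inactivated microsomes, and 7-ethoxycoumarin as CYP substrate.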

[7] = Tmax in BALB/c mouse plasma at 5 mg/kg, ip administered as single dose by LC/MS analysis; format: ADME, organism-based; design: dose 5 mg/kg, route intraperitoneal
Summary of the method: (§4)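 Female BALB/c mice dosed at 6 weeks of age with a single intraperitoneal dose of 2.5 or 5.0 mg/kg, n = 4. Tail-vein blood taken at set times and stored at -80 °C. Samples precipitated with CH3CN, spun at 3000g for 10 min, concentrated, reconstituted in 1:1 CH3CN/H2O and quantified by LCMS. PK parameters derived from the concentration–time curves.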

[8] = AUC in BALB/c mouse plasma at 2.5 mg/kg, ip administered as single dose by LC/MS analysis; format: ADME, organism-based; design: dose 2.5 mg/kg, route intraperitoneal; summary of the method: as §4
[9] = AUC in BALB/c mouse plasma at 5 mg/kg, ip administered as single dose by LC/MS analysis; format: ADME, organism-based; design: dose 5 mg/kg, route intraperitoneal; summary of the method: as §4
Liver [10] = assay: Metabolic stability in human liver S9 fraction containing glucuronidase; format: ADME, subcellular
[11] = Half life in BALB/c mouse plasma at 2.5 mg/kg, iv administered as single dose by LC/MS analysis; format: ADME, organism-based; design: dose 2.5 mg/kg, route intravenous
Summary of the method: (§5)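 Female BALB/c mice given a single 2.5 mg/kg dose intravenously (IP arm run in parallel). Plasma concentration–time course followed by LCMS. AUC, Cmax, Tmax and t1/2 calculated from the curves.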

[12] = Antitumor activity against CLL6 cells isolated from CLL patient assessed as cell viability after 48 hrs by FACS analysis; format: functional, cell-based; conditions: Homo sapiens, CLL6, 48 h; summary of the method: as §1
[13] = Cmax in BALB/c mouse plasma at 2.5 mg/kg, ip administered as single dose by LC/MS analysis; format: ADME, organism-based; design: dose 2.5 mg/kg, route intraperitoneal; summary of the method: as §4
[14] = Cmax in BALB/c mouse plasma at 2.5 mg/kg, iv administered as single dose by LC/MS analysis; format: ADME, organism-based; design: dose 2.5 mg/kg, route intravenous; summary of the method: as §5
[15] = Drug recovery in BALB/c mouse plasma at 50 uM after 24 hrs by LC-MS method; format: ADME, cell-free; conditions: read-out: Drug recovery; summary of the method: as §2
Serum [16] = assay: Protein binding in BALB/c mouse serum at 50 uM after 1 to 24 hrs by LC-MS method; format: ADME; summary of the method: as §2
Liver [17] = assay: Metabolic stability in mouse liver microsomes containing glucuronidase; format: ADME
[18] = Half life in BALB/c mouse plasma at 5 mg/kg, ip administered as single dose by LC/MS analysis; format: ADME, organism-based; design: dose 5 mg/kg, route intraperitoneal; summary of the method: as §4
[19] = Drug recovery in human AB serum at 50 uM after 24 hrs by LC-MS method; format: ADME, cell-free; conditions: read-out: Drug recovery; summary of the method: as §2
[20] = Tmax in BALB/c mouse plasma at 2.5 mg/kg, iv administered as single dose by LC/MS analysis; format: ADME, organism-based; design: dose 2.5 mg/kg, route intravenous; summary of the method: as §5
[21] = Cytotoxicity against human CLL cells; format: functional, cell-based
Summary of the method: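 Primary patient CLL cells cultured 48 h (37 °C, 5% CO2) in RPMI with 10% FBS and test compound. Viability taken as the DiOC6+/PI− fraction relative to untreated or vehicle control. EC50 with SE from dose–response curves.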

[22] = Antitumor activity against CLL3 cells isolated from CLL patient assessed as cell viability after 48 hrs by FACS analysis; format: functional, cell-based; conditions: Homo sapiens; summary of the method: as §1
[23] = Tmax in BALB/c mouse plasma at 2.5 mg/kg, ip administered as single dose by LC/MS analysis; format: ADME, organism-based; design: dose 2.5 mg/kg, route intraperitoneal; summary of the method: as §4
[24] = Antitumor activity against CLL5 cells isolated from CLL patient assessed as cell viability after 48 hrs by FACS analysis; format: functional, cell-based; conditions: Homo sapiens; summary of the method: as §1
Serum [25] = assay: Protein binding in human AB serum at 50 uM after 1 to 24 hrs by LC-MS method; format: ADME; summary of the method: as §2
Liver microsome = assay: Metabolic stability in human liver microsomes at 100 uM measured after 1 hr by LC/MS analysis in presence of 1 mM NADPH; format: ADME; summary of the method: as §3
Mus musculus = assay: Half life in BALB/c mouse plasma at 2.5 mg/kg, ip administered as single dose by LC/MS analysis; format: ADME, organism-based; design: dose 2.5 mg/kg, route intraperitoneal; conditions: in vivo; summary of the method: as §4
KB = assay: Cytotoxicity against human KB cells; format: functional, cell-based
Plasma = assay: Protein binding in BALB/c mouse plasma at 50 uM after 1 to 24 hrs by LC-MS method; format: ADME, cell-free; summary of the method: as §2
[26] = Cmax in BALB/c mouse plasma at 5 mg/kg, ip administered as single dose by LC/MS analysis; format: ADME, organism-based; design: dose 5 mg/kg, route intraperitoneal; summary of the method: as §4
[27] = AUC in BALB/c mouse plasma at 2.5 mg/kg, iv administered as single dose by LC/MS analysis; format: ADME, organism-based; design: dose 2.5 mg/kg, route intravenous; summary of the method: as §5

Work on `CN1C(=O)N[C@H]2[C@@H]3NC(=O)c4cc(C(F)(F)F)c(C(F)(F)F)n4[C@@H]3C[C@]21O` yielded an EC50 (HeLa) of 153 µM, an EC50 ([1]; Homo sapiens, CLL2, 48 h) of 19.2 µM and an EC50 [2] of 41 µM.
Work on `CN1C(=O)N[C@H]2[C@@H]3NC(=O)c4cc(C(F)(F)F)cn4[C@@H]3C[C@]21O` yielded an EC50 [3] of 45.1 µM, an EC50 (HeLa) of 19.6 µM and an EC50 ([1]; Homo sapiens, CLL2, 48 h) of 4.68 µM. For the same compound, the EC50 [2] was 22.8 µM.
`CN1C(=O)N[C@H]2[C@@H]3NC(=O)c4ccc(C(F)F)n4[C@@H]3C[C@]21O` showed an EC50 [3] of 13 µM, an EC50 (HeLa) of 4.01 µM and an EC50 ([1]; Homo sapiens, CLL2, 48 h) of 5.44 µM. For the same compound, the EC50 [2] was 4.66 µM.
With `CN1C(=O)N[C@H]2[C@@H]3NC(=O)c4cc(I)c(Br)n4[C@@H]3C[C@]21O` the EC50 [3] was 211 µM, the EC50 (HeLa) was 86.7 µM and the EC50 ([1]; Homo sapiens, CLL2, 48 h) was 48.2 µM. The EC50 [2] was 162 µM.
For `CO[C@@]12C[C@@H]3[C@H]([C@@H]1N(C)C(=O)N2C)N(C)C(=O)c1ccc(Br)n13`, the EC50 [3] was 140 µM, the EC50 (HeLa) was 59 µM and the EC50 ([1]; Homo sapiens, CLL2, 48 h) was 47.7 µM. The EC50 [2] was 55.7 µM.
`CN1C(=O)N[C@@]2(O)[C@@H]3NC(=O)c4ccc(Br)n4[C@@H]3C[C@@]12O` gave an EC50 [3] of 84.6 µM, an EC50 (HeLa) of 7.63 µM and an EC50 ([1]; Homo sapiens, CLL2, 48 h) of 10 µM. It also gave an EC50 [2] of 4.07 µM.
In the case of `CN1C(=O)N[C@H]2[C@@H]3NC(=O)c4ccc(Br)n4[C@@H]3C[C@]21O` (stereo in doubt; 1a) [AGELASTATIN A], the remaining at 24 h, 50 µM [4] is reported as 65%, the EC50 [5] is reported as 0.37 µM and the Stability (Liver [6]) is reported as “Stable”. It also gave a Tmax [7] of 30 min, an AUC [8] of 2.95 µM·h and an AUC [9] of 4.29 µM·h. For the same compound, the Stability (Liver [10]) was “Stable”, the half-life [11] was 4 min and the EC50 [12] was 1.15 µM. The Cmax [13] was 1280 nM, the Cmax [14] was 4500 nM and the remaining at 24 h, 50 µM [15] was 65%. For the same compound, the PB (Serum [16]) was “Not Active”, the Stability (Liver [17]) was “Stable” and the EC50 [3] was 0.31 µM. It also gave a half-life [18] of 60 min, an EC50 (HeLa) of 0.11 µM and a remaining at 24 h, 50 µM [19] of 65%. It also gave a Tmax [20] of 2 min, an IC50 [21] of 0.06 µM and an EC50 [22] of 0.24 µM. The Tmax [23] was 30 min, the EC50 [24] was 0.29 µM and the EC50 ([1]; cll2) was 0.16 µM. The PB (Serum [25]) was “Not Active”, the Stability (Liver microsome) was “Stable” and the t1/2 (Mus musculus) was 60 min. The IC50 (KB) was 0.5 µg/mL (≈ 1.47 µM), the PPB (Plasma) was “Not Active” and the EC50 [2] was 0.28 µM. For the same compound, the Cmax [26] was 2300 nM and the AUC [27] was 1.74 µM·h.
With `CN1C(=O)N[C@H]2[C@@H]3NC(=O)c4ccc(Br)n4[C@@H]3C[C@]21O` (stereo in doubt; 3) [AGELASTATIN A] the EC50 ([1]; cll2) was > 1 µM.
With `O=C1N[C@H]2[C@@H]3NC(=O)c4ccc(Br)n4[C@@H]3C[C@@]2(O)N1` [AGELASTATIN D] the EC50 [3] was 91.1 µM, the EC50 ([1]; Homo sapiens, CLL2, 48 h) was 29 µM and the EC50 [2] was 13.2 µM.
For `CCOc1ccc2ccc(=O)oc2c1` [ETHOXYCOUMARIN], the Stability (Liver [6]) was “Unstable” and the Stability (Liver microsome) was “Unstable”.
For `Nc1nc(F)nc2c1ncn2[C@@H]1O[C@H](CO)[C@@H](O)[C@@H]1O` [FLUDARABINE], the EC50 [5] was 0.64 µM, the EC50 [12] was 1.6 µM and the EC50 [3] was 17.1 µM. For the same compound, the EC50 (HeLa) was 16 µM, the EC50 [22] was 0.35 µM and the EC50 [24] was 0.16 µM. The EC50 ([1]; Homo sapiens, CLL2, 48 h) was 2.66 µM and the EC50 [2] was 10.4 µM.
